Assay results from the EternaBench riboswitch data.

Tested on: MS2 coat protein
Assay: apparent Kd, MS2 coat protein; higher = weaker binding; RNA-MaP array; FMN 200 µM where present
Summary of the method: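 Each design was made on Illumina sequencing-chip clusters by stalled E. coli RNA polymerase and titrated with SNAP-549-labelled MS2 coat protein from 0.7 or 1.5 nM, doubling to 3 µM, in the absence and then the presence of constant ligand. The buffer was 100 mM Tris-HCl pH 7.5, 80 mM KCl, 4 mM MgCl2, BSA, DTT, yeast tRNA and Tween-20. The apparent Kd is the median of filtered per-cluster fits of binding curves, with green signal normalised to red-channel RNA signal and control-cluster median Fmax.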

[1] = designed as: OFF switch for flavin mononucleotide, no ligand
[2] = ligand present: flavin mononucleotide, designed as: OFF switch for flavin mononucleotide
[3] = designed as: ON switch for flavin mononucleotide, no ligand
[4] = ligand present: flavin mononucleotide, designed as: ON switch for flavin mononucleotide

Row | Sequence | apparent Kd [1] [nM] | apparent Kd [2] [nM] | apparent Kd [3] [nM] | apparent Kd [4] [nM]
1 | UCCUUAUCGGUCAGGAUAUACACCCGUUUCUCCUUGUAGAAGGGACAUGAGGAUCACCCAUGUACAGUACAUCU | 20.4 | 19.1 |  | 
2 | UGAUCUUGAGUCAGGAUAUGCUGGUAUUUUUACCAGCAGAAGGGACAUGAGGAUCACCCAUGUUCUCACUUUUU | 10.1 | 13.4 |  | 
3 | AUCAGCUCGUCAGGAUAUACGUCACUGCGUCAGCAGUGUGGUAAGAUCACAUGAGGAUCACCCAUGUAGAAGGGACGAACUGAU | 13.6 | 292 |  | 
4 | UCUACGUAAAUUCAUCAAUACAGAAAGGAUAUGAAAUACAUGAGGAUCACCCAUGUGCAUGGGAAUUAGAAGGUUCAAUUAACU | 202 | 104 |  | 
5 | CUUUUGUGAGGAUAUUCGUAGUAAAUGAAUAAAAUUAUUACGGAGAAGGCACAUGAGGAUCACCCAUGUUCCUC | 42.2 | 343 |  | 
6 | AAUUUGGAGGGAGGAUAUACAUGAGGAUCACCCAUGUAGCCUAACACGGCUCUCAAUUUCCAAGUGUAGAAGGCCCAACGUGUU | 13.6 | 48.8 |  | 
7 | GCCGAACAUGAGGAUCACCCAUGUCUGGGUAAUUAAGGAUAUGGGAAGGCUUUGCCGUGGCCAGAAGGUGGUUAUC |  |  | 171 | 108
8 | GAUAGGACAGAGAAGGACGUAGCUAGAGAUACUAGCAUUAAGUCCUCAACAUGAGGAUCACCCAUGUAGGAUAUCUGUCCUAUC | 6.23 | 6.71 |  | 
9 | AAAACGAUGUGAGGAUAUCACCGCUGUGACGGCUGAGAAGGCACAUGAGGAUCACCCAUGUGCAGGCGUGUGUGGGUAAUCCUA | 109 | 94.8 |  | 
10 | AGCUGACGAGGAUAUACAUGAGGAUCACCCAUGUUGGUUCAGCGACGAUAGUCGCAAUGUAGAAGGUGUCAGCU | 126 | 664 |  | 
11 | CGGUGGUCAGGAUAUACGAACAUGUCGCCAGAUGUCAUGGUACAUGAGGAUCACCCAUGUAGAAGGGAGUAGGU | 181 | 171 |  | 
12 | UAAUAAUAAUAAUAAUGCUGACAUACAUGAGGAUCACCCAUGUAGGAUAUCGUCAGGAAUACUGACGAGAAGGACAUAGUCAGC | 15.4 | 17.4 |  | 
13 | AGAGACCUCACAGGAUAUGCUGGACUUUGUCCAGCAGAAGGGUGAAAACAUGAGGAUCACCCAUGUAUGGUCUCCAAAUUUAAA |  |  | 186 | 12.1
14 | GCAAAGCCUGACAUGAGGAUCACCCAUGUUAGAUUGUUAUGUCAGGAUAUUGUCUAGACCCUAGACAAGAAGGGAUGCUUUGCA |  |  | 472 | 29.1
15 | GUGCAUUCGUAGAAGGGUGACAUGAGGAUCACCCAUGUGCGCUGGGCUCGGGAGGCAUCAGCGCCACAGGAUAUACGAAGCACC |  |  | 66.8 | 48.6
16 | AAUUUAAUACAUGAGGAUCACCCAUGUAAUACUUGUAAGAUCAAGGAUAUCAGCUCGAUUAGAGCUGAGAAGGUGAUCACAUGU |  |  | 73.1 | 204
17 | UGUCGGAGCAGAGGAUAUUACAUGAGGAUCACCCAUGUAUGCACCAAUAGCUGGAAACAGCAAUGUAAGAAGGCUGCUCCGACA | 5.38 | 15.2 |  | 
18 | UCGAAAAUGCAAGGAUAUCAAUUAUAGCAAAAUAAGACAUGAGGAUCACCCAUGUAAAUAUGGAGUGAGAAGGUGCAAUAAUUU |  |  | 413 | 123
19 | GGUGCGUUUGUGAGGAUAUGCUGGUCCUUGGUUCGGCAGAAGGCACAUGAGGAUCACCCAUGUGGUGUCGCUCC | 41.7 | 139 |  | 

Row | Sequence | apparent Kd [1] [nM] | apparent Kd [2] [nM] | apparent Kd [3] [nM] | apparent Kd [4] [nM]
20 | AAUGCCAAUGAAGGAUAUACAAACAUGAGGAUCACCCAUGUGUCUUUCGUGUAACUGGAAUUCGGGUAGAAGGUCAUUGACAUA | 34.5 | 26.9 |  | 
21 | AACCCUUGAGGAUAUUAAACAAAUCACAUGAGGAUCACCCAUGUGCAUACCUCGUGGCUUUGAGAAGGCAGUCGGG | 34.9 | 39.2 |  | 
22 | CAGUUGGGCUCAGGAUAUCGGGUUUAACAUGAGGAUCACCCAUGUCGUCCGCGAAAGCGGAAUCACGAGAAGGGAGACCAGCGA |  |  | 9.12 | 6.42
23 | AAAUCCAACGAAGGAUAUACAAACAUGAGGAUCACCCAUGUGUCUUUCGUGUAACUGGAAUUCGGGUAGAAGGUCGUUGACAUA | 11.8 | 17.6 |  | 
24 | GUGCGUGGCUAGGAUAUUGUGGAGUUUUGUCAGCGAGAAGGAGCCACAUGAGGAUCACCCAUGUGGUGUUGCUC |  | 67.5 |  | 
25 | CAGCUGAAUGUGAGGAUAUUACGAGCUGCGGCUCGUGAGAAGGCACAUGAGGAUCACCCAUGUCUCAACAGCUG | 37.2 | 741 |  | 
26 | GCAUUUUAUGCAGGAUAUUGUCUUUGGAUUAAACAAGAAGGGCAUAACAUGAGGAUCACCCAUGUUUUAUAGGUAUAUAUGUUC | 14.2 | 21.6 |  | 
27 | GGGUACAUCUGAGGAUAUCAUGUAAAUACAUGAGGAUCACCCAUGUCGAUGGAGACAUCGGAGAUUGAGAAGGCCGAUGUACCG |  |  | 263 | 14
28 | UAUUAGUGAGGAUAUGGUAAAGAUAAGAUGAUGAAAGAACUCCAGAAGGCACAUGAGGAUCACCCAUGUAGUAG | 21.8 | 24.6 |  | 
29 | GUAGCUAUCGGAGGAUAUUCAUACCGGAAACGGACAUGAGGAUCACCCAUGUGGCGAAAGCCUUGGGAGAAGGUCGAUAGCUAC |  |  | 308 | 10.5
30 | GCAGCAAUCUAAAACAUGAGGAUCACCCAUGUCGAGAGAUAUGAGGAUAUGCAUCUGAAGAAGAUGCAGAAGGCAUUGUGCUGC |  |  | 8.1 | 6.15
31 | GCGUAUUAGGUGUAGCUAGACAUUCAAGAAGGGUGAAGAACAUGAGGAUCACCCAUGUAGUUGUUACAGGAUAUUGAUUUACGC |  |  | 785 | 260
32 | UAGUGGCAAGGAUAUACAGUGGAGAGGAUUGCAAGAGGUGGACAUGAGGAUCACCCAUGUAGAAGGUGCAGAGA | 298 | 182 |  | 
33 | UUGGACGUCGUAGGAUAUGUAGGAUAUUCCUACAUGAGGAUCACCCAUGUUGACAUGGAAGAAGGACAGAAGGACGCUGUCCAU |  |  | 576 | 8.85
34 | GUCAUGUCAGGAUAUGCUUAUGAUGAGUGCUCAGACAUGAUGCAGAAGGGACAUGAGGAUCACCCAUGUACUGA | 22.4 | 26.8 |  | 
35 | AAUUAUUAUUGAGGAUAUCGUAUUGAAAUAAUAUGAGAAGGCGGGAUAAACAUGAGGAUCACCCAUGUGAGCCUGAUGCUUGUG | 16.6 | 16.3 |  | 
36 | CAGGUAGACUGAGGAUAUACAAAAGACCUAGUCUAUCUAGGUCAACUCACAUGAGGAUCACCCAUGUAGAAGGCAGUCUGCCUG | 19.3 | 70.9 |  | 
37 | GGCGAACAGGCUAACAUGAGGAUCACCCAUGUGGACUCAUGCGAGGAUAUCGGGAAGGAGGAUUCCGAGAAGGUGCGGUGAGCC |  |  | 788 | 304
38 | GUAUCUUAUGUGAGGAUAUAUUAUGUCUUGGUGUAGUAGAAGGCACAUGAGGAUCACCCAUGUCCUAUUGGUCU | 40.9 | 116 |  | 

Row | Sequence | apparent Kd [1] [nM] | apparent Kd [2] [nM] | apparent Kd [3] [nM] | apparent Kd [4] [nM]
39 | UUUGACGUCGUAGGAUAUGUAGGAUAUUCCUACAUGAGGAUCACCCAUGUUGACAUGGAAGAAGGACAGAAGGACGAUGUCCAU |  |  | 304 | 5.56
40 | UGGUACUAGGGAGGAUAUGGGAAGAUACAUGAGGAUCACCCAUGUUUAAGAAUGCCGAGAGGCUACUAGAAGGCCCUAGUACCU |  |  | 268 | 9.69
41 | GGUAGGAUCGCAGGAUAUGCUAUCCUUUGGGUAGCAGAAGGGUGAUAACAUGAGGAUCACCCAUGUCCUACCGGGCGUGAGCCC |  |  | 57.8 | 1590
42 | GGAUUACAUGAGGAUCACCCAUGUGAGGAUAUCGAUGUCCUCAAUGAAGUGCGGGACUCGAGAAGGCACUUGGA | 78.5 | 108 |  | 
43 | GGAUGGACCCAGAAGGGCAGAUCCCGAGGAAUUUGAGAUGAGCGGAUAUGUAGGAUAUGGGUGGACAUGAGGAUCACCCAUGUC |  |  | 176 | 42.6
44 | CACAAGAAAGUCGAAGGUUGAAGUAGAAGGUUUAUAACAUGACAUGAGGAUCACCCAUGUGCCAAGAAGGAUAUGCUUUAAUCG | 11.4 | 9.43 |  | 
45 | CAGCUCUGAGGAUAUCCACCCUCGUACAUGAGGAUCACCCAUGUUUCCCUCUGGGCUUUCGGAGAAGGCAGGUAUC | 59.1 | 55.3 |  | 
46 | UUUUUGCUAUAUACAUGAGGAUCACCCAUGUCCACUGACAGACAGGAUAUCCUUAGAAACUAGCAGGAGAAGGGUCAGUCAUAC |  |  | 487 | 69
47 | CGCCGCACCGGCCUGCGGCAGGGUCAGGAUAUACAUGAGGAUCACCCAUGUGAACGGUGCCCUAUGUAGAAGGGACGAAAAGAA | 22.8 | 37.5 |  | 
48 | UUCAUGUGAGGAUAUCAGUAGUAAAAAAAUAAAAUUACUACUGAGAAGGCACAUGAGGAUCACCCAUGUCCUUC | 62.5 | 40.8 |  | 
49 | AAUGUUGAUGUGAGGAUAUACAUAGUUUGACCGUAGUAGAAGGCACAUGAGGAUCACCCAUGUAGAUGUUUGGU | 12 | 24.2 |  | 
50 | CUUCAGUCAGGAUAUGUUAAUCUCGCCACUCGGCGAGCCGGACAGAAGGGACAUGAGGAUCACCCAUGUUAAAA | 37.6 | 22.2 |  | 
51 | GUGAUACAUGAGGAUCACCCAUGUCACCUCACACGAGGAUAUCUGUGCAGUACUCAGUACGGAGAAGGCGUGGAAA |  |  | 96.7 | 26.4
52 | UGCCGGAGCAGAGGAUAUUACAUGAGGAUCACCCAUGUAUGAACCAAUAGCUGGAAACAGCAAUGUAAGAAGGCUGCUCCGACA | 13.4 | 144 |  | 
53 | UGAGCUUGAGGAUAUACAUGACGUGCCGUAGCACGAGGUCUACAUGAGGAUCACCCAUGUAGAAGGCAAGUUCU | 29.6 | 192 |  | 
54 | GGAAUACAUGAGGAUCACCCAUGUAAGGAUAUGCUGAUUAACACGGAAUAAUUAUGCAGCAGAAGGUACAAAGG | 113 | 91.1 |  | 
55 | UAGAAGUCAGGAUAUGCAUGGCGGGACUUGCGUCGUGGCGUGCAGAAGGGACAUGAGGAUCACCCAUGUGGAGG | 152 | 219 |  | 
56 | CGUUGAUGAGGAUAUCGAUGUUAGUACAUGAGGAUCACCCAUGUUAUCCAAGUGUCGGAUCGAGAAGGUAUUGGAC | 320 | 306 |  | 
